Assay results published in ChEMBL document CHEMBL1777808, “Preparation and pharmacological evaluation of a novel series of 2-(phenylthio)benzo[b]thiophenes as selective MT2 receptor ligands” (Eur J Med Chem, 2011).

How the values were obtained:
[1] = target: T1, Melatonin receptor type 1B (Homo sapiens, UniProt P49286); experiment: Agonist activity at human MT2 receptor expressed in CHO cells by [35S]GTPgamma binding assay; format: functional, cell-based
T1 sequence (P49286 whole entry): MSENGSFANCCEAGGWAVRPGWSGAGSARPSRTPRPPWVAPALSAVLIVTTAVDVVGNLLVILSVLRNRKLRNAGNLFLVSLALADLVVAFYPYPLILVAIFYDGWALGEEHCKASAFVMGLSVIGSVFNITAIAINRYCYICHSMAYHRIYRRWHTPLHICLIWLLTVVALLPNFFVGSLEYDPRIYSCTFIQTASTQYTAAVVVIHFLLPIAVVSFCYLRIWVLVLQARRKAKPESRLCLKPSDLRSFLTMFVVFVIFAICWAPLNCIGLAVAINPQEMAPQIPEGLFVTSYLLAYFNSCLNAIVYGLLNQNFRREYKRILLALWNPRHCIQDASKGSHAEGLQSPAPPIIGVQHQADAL

[2] = target: T1, Melatonin receptor type 1B; experiment: Displacement of 2-[125I]iodomelatonin from human MT2 receptor expressed in CHO cells; format: cell-based
[3] = target: T2, Melatonin receptor type 1A (Homo sapiens, UniProt P48039); experiment: Displacement of 2-[125I]iodomelatonin from human MT1 receptor expressed in CHO cells; format: cell-based
T2 sequence (P48039 whole entry): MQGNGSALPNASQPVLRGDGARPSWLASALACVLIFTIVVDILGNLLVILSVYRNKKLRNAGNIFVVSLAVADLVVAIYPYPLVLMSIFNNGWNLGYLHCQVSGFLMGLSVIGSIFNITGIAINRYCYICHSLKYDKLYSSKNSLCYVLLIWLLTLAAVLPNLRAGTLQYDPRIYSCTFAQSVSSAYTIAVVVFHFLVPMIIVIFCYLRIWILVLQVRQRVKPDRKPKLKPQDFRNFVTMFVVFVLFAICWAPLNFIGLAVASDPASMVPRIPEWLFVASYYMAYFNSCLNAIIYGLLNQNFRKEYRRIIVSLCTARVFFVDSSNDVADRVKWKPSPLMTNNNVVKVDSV

[4] = target: T2, Melatonin receptor type 1A; experiment: Agonist activity at human MT1 receptor expressed in CHO cells by [35S]GTPgamma binding assay relative to melatonin; format: functional, cell-based
[5] = species: Homo sapiens; experiment: Selectivity ratio of Ki for human MT1 receptor to Ki for human MT2 receptor
Outline: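 Ki values from competition binding on membranes of stably transfected CHO cells (human MT1 or MT2). Ratio is MT1 Ki over MT2 Ki.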

[6] = target: T2, Melatonin receptor type 1A; experiment: Agonist activity at human MT1 receptor expressed in CHO cells by [35S]GTPgamma binding assay; format: functional, cell-based
[7] = target: T3, Melatonin receptor type 1B (Homo sapiens) (UniProt P49286); experiment: Agonist activity at human MT2 receptor expressed in CHO cells by [35S]GTPgamma binding assay relative to melatonin; format: functional, cell-based
T3 sequence (whole entry): T1 sequence (P49286 whole entry)

[8] = target: T2, Melatonin receptor type 1A; experiment: Antagonist activity at human MT1 receptor expressed in CHO cells assessed as inhibition of melatonin-induced [35S]GTPgamma binding; format: functional, cell-based
Outline: (§1)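 Then 0.2 nM [35S]GTPγS added, 1 h at room temperature in HEPES pH 7.4/NaCl/MgCl2/GDP/saponin buffer. Filtration, three ice-cold washes.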

[9] = target: T3, Melatonin receptor type 1B (Homo sapiens); experiment: Antagonist activity at human MT2 receptor expressed in CHO cells assessed as inhibition of melatonin-induced [35S]GTPgamma binding; format: functional, cell-based; outline: as §1

Row | Compound | EC50 [1] | Ki [2] | Ki [3] | Emax [4] | Ratio Ki [5] | EC50 [6] | Emax [7] | Kb [8] | Kb [9] | Imax [8] | Imax [9]
1 | O=C(NCCc1c(Sc2ccc(F)cc2)sc2ccc(F)cc12)C1CCC1 |  | 194 nM | 915 nM |  | 4.7 |  |  |  |  |  | 
2 | CC(=O)NCCc1csc2ccc(F)cc12 | 0.68 nM | 4.87 nM | 24.6 nM | 87% | 5 | 23.8 nM | 61% | 62.8 nM | > 10000 nM |  | 
3 | CC(=O)NCCc1c(Sc2ccc(F)cc2)sc2ccc(F)cc12 | 0.64 nM | 0.87 nM | 57 nM | 33% | 65.5 | 202 nM | 42% |  |  |  | 
4 | O=C(CCCCl)NCCc1c(Sc2ccc(F)cc2)sc2ccc(F)cc12 |  | 24.8 nM | 2860 nM |  | 115 |  |  |  |  |  | 

The next lines start with the values.

Row | EC50 [1] | Ki [2] | Ki [3] | Emax [4] | Ratio Ki [5] | EC50 [6] | Emax [7] | Kb [8] | Kb [9] | Imax [8] | Imax [9] | Compound
5 | 2.15 nM | 0.24 nM | 52.8 nM | 45% | 220 | 188 nM | 52.4% |  |  |  |  | C=CCC(=O)NCCc1c(Sc2ccc(F)cc2)sc2ccc(F)cc12
6 | 7.27 nM | 5.21 nM | 22.1 nM |  | 4.2 | > 10000 nM | 47% |  |  |  |  | O=C(CBr)NCCc1c(Sc2ccc(F)cc2)sc2ccc(F)cc12
7 | > 10000 nM | 4.4 nM | 226 nM |  | 51.4 | > 10000 nM |  | 42 nM | 0.67 nM | 115% | 92% | CCC(=O)NCCc1c(Sc2ccc(F)cc2)sc2ccc(F)cc12
8 |  | 10.7 nM | 236 nM |  | 22 |  |  |  |  |  |  | C=CC(=O)NCCc1c(Sc2ccc(F)cc2)sc2ccc(F)cc12
